The target of series [1] is T1, α-Mannosidase (α-Man) (Canavalia ensiformis, UniProt C0HJB3).
T1 sequence (C0HJB3 1-562 limits assumed): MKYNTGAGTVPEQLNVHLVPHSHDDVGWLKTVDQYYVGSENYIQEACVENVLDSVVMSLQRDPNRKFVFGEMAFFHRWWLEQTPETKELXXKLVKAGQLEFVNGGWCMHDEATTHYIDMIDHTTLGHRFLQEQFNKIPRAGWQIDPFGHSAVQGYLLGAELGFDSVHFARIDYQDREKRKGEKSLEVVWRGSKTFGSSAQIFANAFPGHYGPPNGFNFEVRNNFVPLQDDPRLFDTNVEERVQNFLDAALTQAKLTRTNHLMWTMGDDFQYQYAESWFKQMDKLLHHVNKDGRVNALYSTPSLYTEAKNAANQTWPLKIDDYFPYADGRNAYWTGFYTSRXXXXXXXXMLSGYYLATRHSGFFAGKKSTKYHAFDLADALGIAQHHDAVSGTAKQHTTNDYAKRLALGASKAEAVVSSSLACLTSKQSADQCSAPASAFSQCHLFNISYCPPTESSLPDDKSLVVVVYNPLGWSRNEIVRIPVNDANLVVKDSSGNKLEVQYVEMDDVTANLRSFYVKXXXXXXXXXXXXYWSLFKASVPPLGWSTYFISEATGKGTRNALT
T1 sequence (C0HJB3 563-981 partner limits assumed): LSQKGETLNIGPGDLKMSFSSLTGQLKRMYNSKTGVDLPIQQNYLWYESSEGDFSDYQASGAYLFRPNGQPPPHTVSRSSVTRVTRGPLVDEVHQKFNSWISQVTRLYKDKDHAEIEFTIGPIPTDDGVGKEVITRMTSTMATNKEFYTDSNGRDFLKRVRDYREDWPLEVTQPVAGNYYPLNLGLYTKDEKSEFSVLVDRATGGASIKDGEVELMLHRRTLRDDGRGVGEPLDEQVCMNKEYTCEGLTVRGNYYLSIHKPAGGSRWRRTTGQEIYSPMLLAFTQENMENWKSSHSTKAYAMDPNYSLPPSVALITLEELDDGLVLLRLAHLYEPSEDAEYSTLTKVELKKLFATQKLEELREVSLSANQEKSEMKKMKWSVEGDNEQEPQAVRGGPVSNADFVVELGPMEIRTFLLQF
As to the kind of experiment: SPR interaction analysis between compounds and immobilised α-Man. The conditions noted are these: for Kd: KD (equilibrium dissociation constant), kinetic analysis, SPR, 25 °C, 1:1 Langmuir binding model; for kon: read-out: ka (association rate constant); for koff: read-out: kd (dissociation rate constant). Type of series: binding, Canavalia ensiformis (Jack bean). In outline:
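The α-Man chip was referenced against an enzyme-free channel. Each test compound was run at six concentrations in a twofold series, injected in parallel at 25 μL/min and 25 °C, with 12 min association and 20 min dissociation. A 4.0–6.0% DMSO calibration curve was applied. Runs were done in triplicate. ka, kd and KD came from a global 1:1 Langmuir fit; equilibrium constants came from steady-state analysis.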

Series [2] has as its system human hepatoma cancer cell line (HepG2). As to the kind of experiment: cells. In kind it is cell-based. The conditions noted are these: HepG2, 72 h, read-out: IC50, anti-proliferative activity.
The test system of series [3] is human breast cancer cell line (MCF7). As to the kind of experiment: cells. Type of series: cell-based. The conditions noted are these: MCF7, 72 h, read-out: IC50, anti-proliferative activity.
Series [4] deals with human lung cancer cell line (HCC827). In words: cells. In kind it is cell-based. The conditions noted are these: HCC827, 72 h, read-out: IC50, anti-proliferative activity.
The subject of series [5] is mouse fibroblast cells (L929). In words: CCK-8 toxicity on normal cells, L929. In kind it is cell-based. The conditions noted are these: L929, under the condition of keeping 90% cell viability.
Series [6] has as its target T1, α-Mannosidase (α-Man). As to the kind of experiment: SPR bioactivity assessment: binding ability. More on the design: species or system Canavalia ensiformis (Jack bean). The conditions noted are these: swainsonine standard solution, PBST running buffer. Summed up:
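Jack bean α-Man was amine-coupled onto the GLH chip binding channel after sulfo-NHS/EDC activation. Coupling was at 20 μg/mL in 10 mmol/L sodium acetate, pH 4, at 25 μL/min for 360 s, followed by ethanolamine blocking. A reference channel was activated and blocked without enzyme. A positive-control inhibitor standard was injected, with PBST (10 mmol/L Na3PO4, 150 mmol/L NaCl, 0.005% Tween 20, pH 7.4) as the blank. The response was followed during association.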

This is an account of results in PMC10230635 (Chinese Herbal Medicines, 2022).

`O=c1c2ccccc2nc2n1CCC2` [Compound 3, Deoxyvasicinone]: at α-Mannosidase (α-Man) [1], the Kd came out at 47.3 µM, the kon was 73.3 M⁻¹ s⁻¹ and the koff came to 0.00347 s⁻¹. For the same molecule, the IC50 in series [2] was 5.7 µM. The IC50 in series [3] came to 7.21 µM. Further, in series [4], the IC50 is 0.75 µM. Besides, in series [5], the safe dose came out at 20 µmol/L.

As to `COc1cc2ncnc(Nc3ccc(F)c(Cl)c3)c2cc1OCCCN1CCOCC1` [Gefitinib, reference compound], the safe dose in series [5] was determined as 40 µmol/L.

As for `COc1cc(C=O)cc(OC)c1O` [Compound 2, 3,5-Dimethoxy-4-hydroxy-benzaldehyde], on α-Mannosidase (α-Man) [1], binding was characterised by a dissociation constant (Kd) of 347 µM, the kon worked out at 12 M⁻¹ s⁻¹ and the koff was determined as 0.00418 s⁻¹.

For the molecule `O[C@H]1[C@H]2[C@H](O)CCCN2C[C@H]1O` [swainsonine, Swainsonine], the “response signal during association” value on α-Mannosidase (α-Man) [6] was found to be 20 RU.

As for `O=Cc1ccc(O)cc1` [Compound 1, p-Hydroxybenzaldehyde], at α-Mannosidase (α-Man) [1], binding was put at a Kd of 1370 µM, the kon came out at 1.54 M⁻¹ s⁻¹ and the koff came to 0.00211 s⁻¹.

As usually defined, the Kd is a measure of binding affinity in units of concentration. A high value points to lower affinity. Usually IC50 stands for the concentration needed to halve the response being measured.
